Four compounds from article PMC7089137 (Pharmaceutical Chemistry Journal, 2019) can be followed below.

≈ marks a conversion by molar mass, not a printed value.

For one experiment, the system named is Vaccina virus. In words: microbe, parasite or virus in culture. Type of experiment: cell-based, vaccinia virus Lederle strain. The settings on record: Orthopoxvirus vaccinia, HEL, read-out: EC50 Vaccina virus.
Experiment [1] concerns L1210, CEM and HeLa cells. In words: Cytostatic activity over the three tumor cell lines. Type of experiment: cell-based. The essentials:
(§1)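 Each well is seeded with (5–7.5) × 10^4 tumor cells and exposed to test compound at 100, 20, 4, 0.8, 0.16 and 0.032 μg/mL (5-fold dilutions). Cells grow at 37°C in humidified CO2: 48 h for murine L1210, 72 h for human CEM and HeLa. They are then counted with a Coulter counter. IC50 is the concentration halving proliferation, reported as mean ± SD of at least two to three independent experiments. Cisplatin is the reference.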

A further experiment deals with Para influenza-3 virus. The experiment is described as follows: Inhibition of virus-induced cytopathicity, parainfluenza-3 virus in Vero. The format is cell-based.
The test system of a further experiment is Punta Toro virus. The experiment is described as follows: Inhibition of virus-induced cytopathicity, Punta Toro virus in Vero. To be noted: Vero cell cultures. Type of experiment: cell-based. For orientation: Protection from cytopathic effect is a common read-out in antiviral testing.
In another experiment the test system is Reo virus-1. In words: Inhibition of virus-induced cytopathicity, reovirus-1 in Vero. The format is cell-based. To be noted: Vero cell cultures.
The next experiment deals with Sindbis virus. In words: Inhibition of virus-induced cytopathicity, Sindbis virus in Vero. The format is cell-based. The settings on record: Vero cell cultures.
In experiment [2] the test system is human cervix carcinoma HeLa cells. The experiment is described as follows: Cytostatic assay, inhibition of HeLa cell proliferation. Type of experiment: cell-based. The settings on record: 72 h, read-out: IC50 HeLa. The essentials: as §1

Usually EC50 stands for the concentration that produces a half-maximal response. In the case of `N#Cc1ccc(NC(=S)NN)cc1` [I, N-(4-cyanophenyl)hydrazinecarbothioamide], the 50% effective concentration (EC50) in the experiment with Vaccina virus lay within 45 to 50 µg/mL (≈ 234 to 260 µM).

With `CSc1ccc(NC(=S)NN)cc1` [II, N-(4-methylsulfanylphenyl)hydrazinecarbothioamide], in the experiment with Vaccina virus, the EC50 is 45 to 50 µg/mL (≈ 211 to 234 µM).

For the compound `N#Cc1ccc(NC(=S)NN=Cc2ccccc2)cc1` [Ia, 2-Benzylidene-N-(4-cyanophenyl)hydrazinecarbothioamide], the “cytostatic activity (in words)” value in experiment [1] (tumor cell lines L1210, CEM, HeLa) is on record as “did not show cytostatic activity”.

As usually defined, the IC50 is the concentration at which inhibition is half-maximal. For `N#Cc1ccc(NC(=S)NN=Cc2ccc(N(CCCl)CCCl)cc2)cc1` [Ig, 2-{4-[Bis(2-chloroethyl)amino]benzylidene}-N-(4-cyanophenyl)hydrazinecarbo thioamide], the “inhibitory activity against parainfluenza virus-3 (in words)” value with Para influenza-3 virus was “no inhibitory activity”. In addition, the “inhibitory activity against Punta Toro virus (in words)” value with Punta Toro virus is “no inhibitory activity”. Besides, the half-inhibitory concentration (IC50) in experiment [1] (read-out: IC50 cytostatic activity) was 0.3 to 2.5 µg/mL (≈ 0.714 to 5.95 µM); in experiment [2] it was 0.3 µg/mL (≈ 0.714 µM). Moreover, the “inhibitory activity against reovirus-1 (in words)” value in the experiment on Reo virus-1 is on record as “no inhibitory activity”. In addition, the “inhibitory activity against Sindbis virus (in words)” value with Sindbis virus is listed as “no inhibitory activity”.
